Where a name gives a salt, the structure may show the parent alone. The source made the active and inactive calls. No cut-off for these calls is given here.
Columns and labels:
Danio rerio [1] = organism: Danio rerio; experiment: Angiogenic activity in zebrafish embryo at 100 uM after 72 hrs by microscopical analysis
HUVEC [2] = experiment: Cytotoxicity against HUVEC assessed as cell viability > 200 uM after 24 hrs by MTT assay; assay type: cell-based; details: human
Aorta [3] = experiment: Vasorelaxant activity in Sprague-Dawley rat endothelium denuded thoracic aortic rings assessed as inhibition of KCL-induced contraction; assay type: functional, tissue-based
How it was run: (§1)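 Rat thoracic aortic rings (2-3 mm) held in Krebs bicarbonate at 37 °C, pH 7.4, gassed with 95% O2/5% CO2. Endothelium accepted as intact with >80% relaxation to 1 μM ACh after 1 μM phenylephrine, and as denuded with no ACh response. Rings precontracted with KCl (30 mM intact, 25 mM denuded). Cumulative curves 0.5-200 μM, vehicle 2% DMSO, one curve per ring; EC50 derived.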

Aorta [4] = experiment: Vasorelaxant activity in Sprague-Dawley rat endothelium intact thoracic aortic rings assessed as inhibition of KPSS-induced contraction; assay type: functional, tissue-based
How it was run: as §1

HUVEC [5] = experiment: Induction of nitric oxide production in HUVEC at 20 uM after 24 hrs by griess reaction; assay type: functional, cell-based; details: Homo sapiens
How it was run: (§2)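 HUVECs preincubated 24 h with 20 μM compound, alone or together with 100 μM L-NAME. Nitrite in 100 μL medium mixed 1:1 with Griess reagent for 15 min, absorbance read at 540 nm, quantified against a NaNO2 standard curve run with each experiment. Samples in triplicate; mean ± SD, n = 6.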

HUVEC [6] = experiment: Induction of nitric oxide production in HUVEC at 20 uM after 24 hrs by griess reaction in presence of L-NAME; assay type: functional, cell-based; details: Homo sapiens
How it was run: as §2

HUVEC [7] = experiment: Protection against oxidatively modified low density lipoprotein-induced cell injury in HUVEC assessed as cell viability at 20 uM pretreated for 30 mins before oxLDL challenge measured after 24 hrs by MTT assay; assay type: functional, cell-based; details: Homo sapiens
How it was run: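 HUVECs pretreated 30 min with 20 μM compound, then given oxLDL (150 μg/mL) or vehicle for 24 h. MTT added and absorbance read at 570 nm after 4 h. Mean ± SD, n = 6.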

Danio rerio [8] = organism: Danio rerio; experiment: Angiogenic activity in zebrafish embryo after 72 hrs by microscopical analysis

For `CNC(=O)c1c(O)c2c(c3c1O[C@@]1(C)OC[C@H](C)[C@H]1C3)O[C@@]1(C)OC[C@H](C)[C@H]1C2`, the Angiogenic activity (Danio rerio [1]) was “Active”, the Activity (HUVEC [2]) was “Non-toxic” and the EC50 (Aorta [3]) was 15 µM. For the same molecule, the EC50 (Aorta [4]) was 9 µM.
In the case of `COC(=O)C(C)NC(=O)c1c(O)c2c(c3c1O[C@@]1(C)OC[C@H](C)[C@H]1C3)O[C@@]1(C)OC[C@H](C)[C@H]1C2` (stereo partly drawn), the Angiogenic activity (Danio rerio [1]) is reported as “Active”, the Activity (HUVEC [2]) is reported as “Non-toxic” and the EC50 (Aorta [3]) is reported as 13 µM. The EC50 (Aorta [4]) was 5 µM.
In the case of `C[C@H]1CO[C@]2(C)Oc3c(c4c(c5c3C[C@@H]3[C@@H](C)CO[C@]3(C)O5)C[C@@H]3[C@@H](C)CO[C@]3(C)O4)C[C@H]12`, the Activity (HUVEC [5]) is reported as “Active”, the Angiogenic activity (Danio rerio [1]) is reported as “Active” and the Activity (HUVEC [2]) is reported as “Non-toxic”. The EC50 (Aorta [3]) was 31 µM, the EC50 (Aorta [4]) was 12 µM and the Activity (HUVEC [6]) was “inactive”.
With `COC1(C)CCc2c(c3c(c4c2OC(C)(OC)CC4)OC(C)(OC)CC3)O1` (stereo not drawn) the Angiogenic activity (Danio rerio [1]) was “Active”, the Activity (HUVEC [2]) was “Non-toxic” and the EC50 (Aorta [3]) was 118 µM. It also gave an EC50 (Aorta [4]) of 65 µM.
In the case of `C[C@H]1CO[C@]2(C)Oc3c(c(O)c(Cc4c(O)c5c(c6c4O[C@@]4(C)OC[C@H](C)[C@H]4C6)O[C@@]4(C)OC[C@H](C)[C@H]4C5)c4c3C[C@@H]3[C@@H](C)CO[C@]3(C)O4)C[C@H]12`, the Angiogenic activity (Danio rerio [1]) is reported as “Active”, the Activity (HUVEC [2]) is reported as “Non-toxic” and the EC50 (Aorta [3]) is reported as > 200 µM. The EC50 (Aorta [4]) was 87 µM.
In the case of `CC1COC2(C)Oc3cc(O)cc(O)c3CC12` (racemic), the Angiogenic activity (Danio rerio [1]) is reported as “Active”, the Activity (HUVEC [7]) is reported as “Active” and the Activity (HUVEC [2]) is reported as “Non-toxic”. It also gave an EC50 (Aorta [3]) of 66 µM and an EC50 (Aorta [4]) of 39 µM.
In the case of `CC1COC2(C)Oc3c(c4c(c5c3CC3C(C)COC3(C)O5)CC3C(C)COC3(C)O4)CC12` (racemic), the Angiogenic activity (Danio rerio [1]) is reported as “Active”, the Activity (HUVEC [7]) is reported as “Active” and the Activity (HUVEC [2]) is reported as “Non-toxic”. The EC50 (Aorta [3]) was 11 µM and the EC50 (Aorta [4]) was 6 µM.
In the case of `CC1COC2(C)Oc3cc(O)c4c(c3CC12)OC1(C)OCC(C)C1C4` (racemic) [(+/-)-XYLOKETAL B], the Angiogenic activity (Danio rerio [8]) is reported as “Dose-dependent effect”, the Angiogenic activity (Danio rerio [1]) is reported as “Active” and the Activity (HUVEC [7]) is reported as “Active”. For the same molecule, the Activity (HUVEC [2]) was “Non-toxic”, the EC50 (Aorta [3]) was 41 µM and the EC50 (Aorta [4]) was 19 µM.
`C[C@H]1CO[C@]2(C)Oc3ccc4c(c3C[C@H]12)O[C@@]1(C)OC[C@H](C)[C@H]1C4` [DEHYDROXY XYLOKETAL B] was tested, and the Activity (HUVEC [2]) was “Non-toxic”, the EC50 (Aorta [3]) was 72 µM and the EC50 (Aorta [4]) was 55 µM.
With `C[C@H]1CO[C@]2(C)Oc3cccc(O)c3C[C@H]12` [DEHYDROXY XYLOKETAL H] the Activity (HUVEC [2]) was “Non-toxic”, the EC50 (Aorta [3]) was > 200 µM and the EC50 (Aorta [4]) was 128 µM.
For `Cc1cc2c(c3c1C[C@@H]1[C@@H](C)CO[C@]1(C)O3)C[C@@H]1[C@@H](C)CO[C@]1(C)O2` [METHYL XYLOKETAL B], the Activity (HUVEC [5]) was “Active”, the Angiogenic activity (Danio rerio [1]) was “Active” and the Activity (HUVEC [7]) was “Active”. The Activity (HUVEC [2]) was “Non-toxic”, the EC50 (Aorta [3]) was 52 µM and the EC50 (Aorta [4]) was 40 µM. The Activity (HUVEC [6]) was “inactive”.
For `C[C@H]1CO[C@]2(C)Oc3c(c(O)c(C(=O)O)c4c3C[C@@H]3[C@@H](C)CO[C@]3(C)O4)C[C@H]12` [XYLOKETAL B ACID], the Activity (HUVEC [2]) was “Non-toxic”, the EC50 (Aorta [3]) was > 200 µM and the EC50 (Aorta [4]) was > 200 µM.
`C=C=CCOc1cc2c(c3c1C[C@@H]1[C@@H](C)CO[C@]1(C)O3)C[C@@H]1[C@@H](C)CO[C@]1(C)O2` [XYLOKETAL B ALLENIC ETHER] was tested, and the Angiogenic activity (Danio rerio [1]) was “Active”, the Activity (HUVEC [7]) was “Active” and the Activity (HUVEC [2]) was “Non-toxic”. For the same molecule, the EC50 (Aorta [3]) was 11 µM and the EC50 (Aorta [4]) was 12 µM.
In the case of `CCCCOc1cc2c(c3c1C[C@@H]1[C@@H](C)CO[C@]1(C)O3)C[C@@H]1[C@@H](C)CO[C@]1(C)O2` [XYLOKETAL B BUTYL ETHER], the Activity (HUVEC [2]) is reported as “Non-toxic”, the EC50 (Aorta [3]) is reported as > 200 µM and the EC50 (Aorta [4]) is reported as 111 µM.
In the case of `C[C@H]1CO[C@]2(C)Oc3cc(OC/C=C/c4ccccc4)c4c(c3C[C@H]12)O[C@@]1(C)OC[C@H](C)[C@H]1C4` [XYLOKETAL B CINNAMYL ETHER], the Activity (HUVEC [2]) is reported as “Non-toxic”, the EC50 (Aorta [3]) is reported as > 200 µM and the EC50 (Aorta [4]) is reported as 64 µM.
For `C[C@H]1CO[C@]2(C)Oc3c(c(O)c(C(N)=O)c4c3C[C@@H]3[C@@H](C)CO[C@]3(C)O4)C[C@H]12` [XYLOKETAL B FORMAMIDE], the Angiogenic activity (Danio rerio [1]) was “Active”, the Activity (HUVEC [2]) was “Non-toxic” and the EC50 (Aorta [3]) was 10 µM. For the same molecule, the EC50 (Aorta [4]) was 3 µM.
For `CCCCCCOc1cc2c(c3c1C[C@@H]1[C@@H](C)CO[C@]1(C)O3)C[C@@H]1[C@@H](C)CO[C@]1(C)O2` [XYLOKETAL B HEXYL ETHER], the Activity (HUVEC [2]) was “Non-toxic”, the EC50 (Aorta [3]) was > 200 µM and the EC50 (Aorta [4]) was > 200 µM.
For `COc1cc2c(c3c1C[C@@H]1[C@@H](C)CO[C@]1(C)O3)C[C@@H]1[C@@H](C)CO[C@]1(C)O2` [XYLOKETAL B METHYL ETHER], the Activity (HUVEC [5]) was “Active”, the Angiogenic activity (Danio rerio [1]) was “Active” and the Activity (HUVEC [7]) was “Active”. For the same molecule, the Activity (HUVEC [2]) was “Non-toxic”, the EC50 (Aorta [3]) was 33 µM and the EC50 (Aorta [4]) was 17 µM. For the same molecule, the Activity (HUVEC [6]) was “inactive”.
With `COC(=O)c1c(O)c2c(c3c1O[C@@]1(C)OC[C@H](C)[C@H]1C3)O[C@@]1(C)OC[C@H](C)[C@H]1C2` [XYLOKETAL B METHYL FORMATE] the Angiogenic activity (Danio rerio [1]) was “Active”, the Activity (HUVEC [2]) was “Non-toxic” and the EC50 (Aorta [3]) was 14 µM. The EC50 (Aorta [4]) was 8 µM.
With `C#CCOc1cc2c(c3c1C[C@@H]1[C@@H](C)CO[C@]1(C)O3)C[C@@H]1[C@@H](C)CO[C@]1(C)O2` [XYLOKETAL B PROPARGYL ETHER] the Activity (HUVEC [5]) was “Active”, the Angiogenic activity (Danio rerio [1]) was “Active” and the Activity (HUVEC [7]) was “Active”. For the same molecule, the Activity (HUVEC [2]) was “Non-toxic”, the EC50 (Aorta [3]) was 22 µM and the EC50 (Aorta [4]) was 23 µM. For the same molecule, the Activity (HUVEC [6]) was “inactive”.
In the case of `CCCOc1cc2c(c3c1C[C@@H]1[C@@H](C)CO[C@]1(C)O3)C[C@@H]1[C@@H](C)CO[C@]1(C)O2` [XYLOKETAL B PROPYL ETHER], the Angiogenic activity (Danio rerio [1]) is reported as “Active”, the Activity (HUVEC [7]) is reported as “Active” and the Activity (HUVEC [2]) is reported as “Non-toxic”. The EC50 (Aorta [3]) was 77 µM and the EC50 (Aorta [4]) was 43 µM.
For `COc1cc(OC)c2c(c1)O[C@@]1(C)OC[C@H](C)[C@H]1C2` [XYLOKETAL H DIMETHYL ESTER], the Activity (HUVEC [2]) was “Non-toxic”, the EC50 (Aorta [3]) was 80 µM and the EC50 (Aorta [4]) was 37 µM.

Source: ChEMBL document CHEMBL1177703, “Design and synthesis of novel xyloketal derivatives and their vasorelaxing activities in rat thoracic aorta and angiogenic activities in zebrafish angiogenesis screen” (J Med Chem, 2010)
